ChEMBL document CHEMBL1132342, “Novel hypotensive agents from Verbesina caracasana. 6. Synthesis and pharmacology of caracasandiamide” (1999)
“And” between values parts separate entries of the source, which are not always exact repeats. Equal entries are not always repeated.

Assays:
Rattus norvegicus [1] = test: Change in systolic blood pressure after iv administration of 1600 ug/Kg in the presence of noradrenaline (agonist) in anesthetized rats; type: functional, Artery
Rattus norvegicus [2] = test: Change in systolic blood pressure after iv administration of 200 ug/Kg in anesthetized rats; type: functional, Artery
In short: (§1)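 Male Wistar rats (299 ± 3 g) were anesthetized with ethylurethane ip, tracheally cannulated and breathing spontaneously, at 37 °C, and stabilized for 60 min. Doses of 50-3200 µg/kg (ratio 2.0) in saline were injected by femoral vein, 50 µL each. Recordings: femoral arterial BP, electromagnetic abdominal-aortic flow, SV from integrated pulsatile flow, polygraphic RF. Peak changes, mean ± SE, n = 12 (n = 7 at 3200).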

Rattus norvegicus [3] = test: Change in systolic blood pressure after iv administration of 400 ug/Kg in anesthetized rats; type: functional, Artery
In short: (§2)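 Urethane-anesthetized (10% w/v, […] ip in saline) adult male Wistar rats, trachea cannulated, breathing spontaneously, 37 °C. Femoral artery catheter for blood pressure, femoral vein for dosing. Sequential iv doses 50–3200 µg/kg (ratio 2.0) in saline, each given after parameters returned to baseline. Peak changes recorded; means ± SE, n = 12 (n = 7 at 3200 µg/kg).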

Rattus norvegicus [4] = test: Change in systolic blood pressure after iv administration of 400 ug/Kg in the presence of noradrenaline (agonist) in anesthetized rats; type: functional, Artery
In short: (§3)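 Anesthetized male Wistar rats, two groups of 8, received 400 or 1600 µg/kg iv. Before and after this dose, iv agonist challenges were given: noradrenaline 1 µg/kg, adrenaline, acetylcholine 2.50 µg/kg, or isoprenaline. Systolic/diastolic BP, heart rate and dP/dt responses were recorded before (control) and after dosing; significance was set at p < 0.05 versus control.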

Rattus norvegicus [5] = test: Change in diastolic blood pressure after iv administration of 1600 ug/Kg in anesthetized rats; type: functional, Artery
In short: (§4)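 Adult male Wistar rats under ip ethylurethane (10% w/v in saline, 1 mL/kg) with tracheal cannula and spontaneous breathing, kept at 37 °C. Arterial BP was recorded by femoral artery catheter; compound in saline (50 µL) was given via femoral vein at 50–3200 µg/kg, ratio 2.0. Peak change is given as mean ± SE, n = 12 (n = 7 at 3200 µg/kg).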

Rattus norvegicus [6] = test: Change in diastolic blood pressure after iv administration of 1600 ug/Kg in the presence of acetylcholine (agonist) in anesthetized rats; type: functional, Artery
In short: (§5)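 Urethane-anesthetized male Wistar rats (16 rats, two equal groups) received 400 or 1600 µg/kg compound iv. Cardiovascular responses to iv agonist boluses (noradrenaline 1 µg/kg, acetylcholine 2.50 µg/kg, adrenaline, isoprenaline) were measured before and after compound dosing. Peak responses are given as mean ± SE; p < 0.05 versus control mean.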

Rattus norvegicus [7] = test: Change in diastolic blood pressure after iv administration of 1600 ug/Kg in the presence of isoprenaline (agonist) in anesthetized rats; type: functional, Artery; in short: as §5
Rattus norvegicus [8] = test: Change in diastolic blood pressure after iv administration of 3200 ug/Kg in anesthetized rats; type: functional, Artery; in short: as §4
Rattus norvegicus [9] = test: Change in diastolic blood pressure after iv administration of 400 ug/Kg compound (treatment with hexamethonium (5 mg/Kg, iv)in anesthetized rats; type: functional, Artery
In short: (§6)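 In anesthetized male Wistar rats, responses to iv compound (200–1600 µg/kg, ratio 2.0) were measured alone and under three pretreatments: continuous iv papaverine infusion (1 mg/kg/min), ip reserpine (5 mg/kg/day for 2 days), or iv hexamethonium (5 mg/kg). Peak changes are given as mean ± SE, n = 6 per group; p < 0.05 versus control.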

Rattus norvegicus [10] = test: Change in diastolic blood pressure after iv administration of 400 ug/Kg in anesthetized rats; type: functional, Artery; in short: as §4
Rattus norvegicus [11] = test: Change in diastolic blood pressure after iv administration of 400 ug/Kg in the presence of noradrenaline (agonist) in anesthetized rats; type: functional, Artery; in short: as §5
Rattus norvegicus [12] = test: Change in systolic blood pressure after iv administration of 800 ug/Kg in anesthetized rats; type: functional, Artery; in short: as §2
Rattus norvegicus [13] = test: Change in diastolic blood pressure after iv administration of 800 ug/Kg compound (treatment with papaverine(1 mg/Kg/min, iv)in anesthetized rats; type: functional, Artery; in short: as §6
Rattus norvegicus [14] = test: Change in diastolic blood pressure after iv administration of 800 ug/Kg compound (treatment with reserpine(5 mg/kg/day for 2 days, ip)in anesthetized rats; type: functional, Artery; in short: as §6
Rattus norvegicus [15] = test: Change in diastolic blood pressure after iv administration of 800 ug/Kg in anesthetized rats; type: functional, Artery; in short: as §4
Rattus norvegicus [16] = test: Change in systolic blood pressure after iv administration of 1600 ug/Kg in anesthetized rats; type: functional, Artery; in short: as §1
Rattus norvegicus [17] = test: Change in diastolic blood pressure after iv administration of 100 ug/Kg in anesthetized rats; type: functional, Artery; in short: as §4
Rattus norvegicus [18] = test: Change in heart rate after iv administration of 1600 ug/kg compound (treatment with reserpine(5 mg/kg/day for 2 days, ip))in anesthetized rats; type: functional; in short: as §6
Rattus norvegicus [19] = test: Change in heart rate after iv administration of 1600 ug/Kg in the presence of noradrenaline (agonist) in anesthetized rats; type: functional; in short: as §5
Rattus norvegicus [20] = test: Change in heart rate after iv administration of 200 ug/Kg in anesthetized rats; type: functional; in short: as §4
Rattus norvegicus [21] = test: Change in heart rate after iv administration of 50 ug/Kg in anesthetized rats; type: functional; in short: as §1
Rattus norvegicus [22] = test: Change in mean aortic flow after iv administration of 3200 ug/Kg in anesthetized rats; type: functional; in short: as §1
Rattus norvegicus [23] = test: Maximum rate of rise of the left ventricular isovolumetric pressure was measured after iv administration of 800 ug/Kg compound (treatment with papaverine(1 mg/Kg/min, iv)in anesthetized rats; type: functional, Heart left ventricle
In short: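 Anesthetized rats, n = 6 per group, received iv doses of 200–1600 µg/kg (ratio 2.0) either alone (control) or under pretreatment: continuous iv papaverine infusion 1 mg/kg/min, reserpine 5 mg/kg/day ip for 2 days, or hexamethonium 5 mg/kg iv. Peak changes in BP, heart rate and dP/dt recorded; means ± SE, p < 0.05 versus control.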

Rattus norvegicus [24] = test: Maximum rate of rise of the left ventricular isovolumetric pressure was measured after iv administration of 800 ug/Kg in anesthetized rats; type: functional, Heart left ventricle; in short: as §2
Rattus norvegicus [25] = test: Maximum rate of rise of the left ventricular isovolumetric pressure was measured after iv administration of 400 ug/Kg in the presence of acetylcholine (agonist) in anesthetized rats; type: functional, Heart left ventricle; in short: as §3
Rattus norvegicus [26] = test: Maximum rate of rise of the left ventricular isovolumetric pressure was measured after iv administration of 400 ug/Kg in the presence of adrenaline (agonist) in anesthetized rats; type: functional, Heart left ventricle; in short: as §3
Rattus norvegicus [27] = test: Change in respiratory frequency after iv administration of 400 ug/Kg in anesthetized rats; type: functional; in short: as §1
Rattus norvegicus [28] = test: Maximum rate of rise of the left ventricular isovolumetric pressure was measured after iv administration of 4.12 uM/kg in anesthetized rats; ratio given for dP/dt; type: functional, Heart left ventricle

For `COc1ccc(C2C(c3ccc(OC)c(OC)c3)[C@H](C(=O)NCCCC/N=C(\N)NCC=C(C)C)[C@@H]2C(=O)NCCCC/N=C(\N)NCC=C(C)C)cc1OC` (stereo partly specified) [CARACASANDIAMIDE], the BP (Rattus norvegicus [1]) was 24 mmHg, the BP (Rattus norvegicus [2]) was -14 mmHg and the “Change in BP” value (Rattus norvegicus [2]) was -13%. For the same compound, the BP (Rattus norvegicus [3]) was -20 mmHg, the “Change in BP” value (Rattus norvegicus [3]) was -19% and the BP (Rattus norvegicus [4]) was 31 mmHg. The BP (Rattus norvegicus [5]) was -43 mmHg, the “Change in BP” value (Rattus norvegicus [5]) was -55% and the BP (Rattus norvegicus [6]) was -54 mmHg. For the same compound, the BP (Rattus norvegicus [7]) was -66 mmHg, the BP (Rattus norvegicus [8]) was -53 mmHg and the “Change in BP” value (Rattus norvegicus [8]) was -68%. For the same compound, the BP (Rattus norvegicus [9]) was -45 mmHg, the BP (Rattus norvegicus [10]) was -17 mmHg and the “Change in BP” value (Rattus norvegicus [10]) was -22%. The BP (Rattus norvegicus [11]) was 15 mmHg, the BP (Rattus norvegicus [12]) was -30 mmHg and the “Change in BP” value (Rattus norvegicus [12]) was -29%. The BP (Rattus norvegicus [13]) was -16 mmHg, the BP (Rattus norvegicus [14]) was -12 mmHg and the BP (Rattus norvegicus [15]) was -31 mmHg. For the same compound, the “Change in BP” value (Rattus norvegicus [15]) was -40%, the BP (Rattus norvegicus [16]) was -41 mmHg and the “Change in BP” value (Rattus norvegicus [16]) was -39%. The BP (Rattus norvegicus [17]) was 10 mmHg, the “Change in BP” value (Rattus norvegicus [17]) was 13% and the Heart rate (Rattus norvegicus [18]) was -14 beats min-1. The Heart rate (Rattus norvegicus [19]) was 13 beats min-1, the “Change in heart rate” value (Rattus norvegicus [20]) was -4% and the Heart rate (Rattus norvegicus [20]) was -13 beats min-1. For the same compound, the “Change in heart rate” value (Rattus norvegicus [21]) was -3%, the Heart rate (Rattus norvegicus [21]) was -9 beats min-1 and the “Change in mean aortic flow” value (Rattus norvegicus [22]) was -56%. The Mean aortic flow (Rattus norvegicus [22]) was -41 mL/min, the dP/dt (Rattus norvegicus [23]) was 2967 mmHg s-1 and the “Change in dP/dt” value (Rattus norvegicus [24]) was 54%. It also gave a dP/dt (Rattus norvegicus [24]) of 3282 mmHg s-1, a dP/dt (Rattus norvegicus [25]) of -5820 mmHg s-1 and a dP/dt (Rattus norvegicus [26]) of 6848 mmHg s-1. For the same compound, the “Change in respiratory frequency” value (Rattus norvegicus [27]) was -3 beats min-1 and -3% and the dP/dt (Rattus norvegicus [28]) was 3990 mmHg s-1.
